The record followed here is the array DNA melting data of Ke et al. (doi:10.1101/2024.01.08.574731).

The nature of series [1]: melting temperature; fluorescence melt of hairpins on a sequencing array, two-state fit, raised by 9.35 °C to match UV melts. As to conditions: sodium 0.088 M. In outline: (§1)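 In 50 mM Na-HEPES pH 8.0 containing 25 mM NaCl, hairpins from the library on a sequenced MiSeq flow cell were imaged for Cy3 fluorescence at 2.5 °C steps up to 60 °C, with Cy3 and quencher oligos annealed. After normalisation to pre-quench Cy3 and to control constructs, two-state fits with bootstrapping gave melting temperature and folding enthalpy. Four replicates were combined by inverse-variance weighting, and fitted temperatures were shifted up by 9.35 °C to match UV melts.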

Series [2] can be described thus: folding enthalpy; higher = less favourable; fluorescence melt of hairpins on a sequencing array, two-state fit. As to conditions: sodium 0.088 M. In outline: as §1

Turning to GCGTGAGGAAACTCATGC ((.((((....)))).)), the Tm in series [1] was 53.4 °C. In addition, the folding enthalpy in series [2] was -35.8 kcal/mol.

In the case of GCGTGAGGAAACTCGTGC ((..(((....)))..)), the Tm in series [1] turned out to be 38.9 °C. For the same sequence, the folding enthalpy in series [2] was -28.7 kcal/mol.

Regarding GCGTGAGGAAACTTGCGC (((..((....))..))), the Tm in series [1] is 48.3 °C. The folding enthalpy in series [2] was -30.9 kcal/mol.

For GCGTGCACGAAAGTGCGC (((..(((....)))))), the Tm in series [1] came out at 51.9 °C. For the same sequence, the folding enthalpy in series [2] is -9.64 kcal/mol.

Turning to GCGTGCGAAAGCACTCGC ((((((....)))..))), in series [1], the Tm was found to be 51.5 °C. The folding enthalpy in series [2] is -12.4 kcal/mol.

As for GCGTGCGAAAGCAGTCGC ((((((....)))..))), the Tm in series [1] was 53 °C. Besides, the folding enthalpy in series [2] was -20.1 kcal/mol.

Turning to GCGTGCGACGC ((((...)))), the Tm in series [1] was 61 °C. Moreover, the folding enthalpy in series [2] was -13.9 kcal/mol.

GCGTGCTGACGC ((((....)))): in series [1], the Tm came to 58.2 °C. Besides, the folding enthalpy in series [2] is -18.1 kcal/mol.

In the case of GCGTGGAAACGC ((((....)))), the Tm in series [1] was found to be 58.8 °C. For the same sequence, the folding enthalpy in series [2] is -30.1 kcal/mol.

For GCGTGGACACGC ((((....)))), in series [1], the Tm amounted to 62 °C. The folding enthalpy in series [2] is -25.5 kcal/mol.

In the case of GCGTGGCGAAAGCCCCGC (((.(((....))).))), the Tm in series [1] turned out to be 67.6 °C. For the same sequence, the folding enthalpy in series [2] was -29.3 kcal/mol.

GCGTGGCGAAAGCCGGGC ((..(((....)))..)): the Tm in series [1] worked out at 64.7 °C. Moreover, the folding enthalpy in series [2] was -27 kcal/mol.

As for GCGTGGCGAAAGCCTAGC ((..(((....)))..)), the Tm in series [1] stood at 59.5 °C. For the same sequence, in series [2], the folding enthalpy was -20.2 kcal/mol.

As to GCGTGGCGAAAGCGCCGC (((..((....))..))), the Tm in series [1] came out at 56.2 °C. The folding enthalpy in series [2] is -19.1 kcal/mol.

For the sequence GCGTGGCGAAAGCTAGGC ((.(.((....)).).)), in series [1], the Tm worked out at 52 °C. In series [2], the folding enthalpy is -20.4 kcal/mol.

On to GCGTGGGAACGC ((((....)))), for which the Tm in series [1] came to 66.7 °C. In series [2], the folding enthalpy is -20.4 kcal/mol.

As for GCGTGGGCACGC ((((....)))), the Tm in series [1] stood at 57.3 °C. In series [2], the folding enthalpy was -24.7 kcal/mol.

GCGTGTACGAAAGTACGC (((..(((....)))))): the Tm in series [1] was determined as 53.1 °C. The folding enthalpy in series [2] is -15 kcal/mol.

As to GCGTGTCCGAAAGGACGC (((..(((....)))))), the Tm in series [1] came out at 50.1 °C. Besides, in series [2], the folding enthalpy is -9.9 kcal/mol.

Turning to GCGTGTGGAAACACACAC (.(((((....))))).), the Tm in series [1] is 44.4 °C. Further, in series [2], the folding enthalpy was -13.7 kcal/mol.

As to GCGTGTGGAAACATACGC ((((.((....)).)))), the Tm in series [1] was 58.8 °C. Further, in series [2], the folding enthalpy is -39 kcal/mol.

As to GCGTGTGGACGC ((((....)))), the Tm in series [1] was 53.9 °C. Moreover, in series [2], the folding enthalpy was -13.9 kcal/mol.

For GCGTTAACACGC ((((....)))), in series [1], the Tm was 49.1 °C. Further, the folding enthalpy in series [2] is -20.1 kcal/mol.

Consider GCGTTACCGAAAGGTCGC (((..(((....)))))), for which the Tm in series [1] amounted to 51.1 °C. For the same sequence, the folding enthalpy in series [2] is -25.3 kcal/mol.

As for GCGTTAGGAAACTAACAC (.(((((....))))).), the Tm in series [1] amounted to 35.9 °C. Further, the folding enthalpy in series [2] was -16.2 kcal/mol.

GCGTTAGGACGC ((((....)))): in series [1], the Tm was found to be 52.9 °C. Besides, in series [2], the folding enthalpy was -25.4 kcal/mol.

For GCGTTCACGAAAGTGCGC (((..(((....)))))), in series [1], the Tm came to 51.4 °C. In series [2], the folding enthalpy is -19.2 kcal/mol.

Turning to GCGTTCGAAAGAAGACGC ((((((....)))..))), the Tm in series [1] came to 46.9 °C. The folding enthalpy in series [2] was -31.8 kcal/mol.

For the sequence GCGTTCGAAAGAAGCCGC ((((((....)))..))), in series [1], the Tm came to 35.9 °C. In addition, the folding enthalpy in series [2] was -22.7 kcal/mol.

Regarding GCGTTCGAAAGAAGCGC ((((((....))).))), the Tm in series [1] came to 52.5 °C. Moreover, the folding enthalpy in series [2] is -28.8 kcal/mol.

Regarding GCGTTCGGAAACGAACAC (.(((((....))))).), in series [1], the Tm amounted to 45.5 °C. In series [2], the folding enthalpy was -13.7 kcal/mol.

Take GCGTTCGTACGC ((((....)))): in series [1], the Tm stood at 58.3 °C. Further, in series [2], the folding enthalpy is -22.1 kcal/mol.

In the case of GCGTTCTACGC ((((...)))), in series [1], the Tm stood at 58.2 °C. Also, the folding enthalpy in series [2] is -22.5 kcal/mol.

Take GCGTTCTCGAAAGAGCGC (((..(((....)))))): the Tm in series [1] was found to be 51.1 °C. Further, the folding enthalpy in series [2] was -34.3 kcal/mol.

On to GCGTTCTTACGC ((((....)))), for which the Tm in series [1] worked out at 52.8 °C. Besides, in series [2], the folding enthalpy was -27 kcal/mol.

As for GCGTTGCGAAAGCGAAGC ((.(.((....)).).)), in series [1], the Tm was found to be 54 °C. Besides, in series [2], the folding enthalpy was -20.4 kcal/mol.

As for GCGTTGGCACGC ((((....)))), in series [1], the Tm amounted to 50 °C. Also, the folding enthalpy in series [2] was -17.2 kcal/mol.

GCGTTGGGAAACCAACAC (.(((((....))))).): the Tm in series [1] came to 42.5 °C. For the same sequence, the folding enthalpy in series [2] was -14.4 kcal/mol.

Consider GCGTTGGGAAACTAGCGC (((.(.(....).).))), for which, in series [1], the Tm amounted to 47.9 °C. Further, the folding enthalpy in series [2] is -35.9 kcal/mol.
